The values below come from ChEMBL document CHEMBL1126658, “Thyroid hormone uptake by hepatocytes: structure-activity relationships of phenylanthranilic acids with inhibitory activity” (J Med Chem, 1993).

In general, inhibition refers to the percentage by which the read-out fell short of the control.

Molecules are shown by their SMILES.

This assay deals with H4. Description: Compound is evaluated for the inhibition of [125I]T3 uptake by H4 rat hepatoma cells at 0.1 mM. The class given is functional. In short, it runs like this: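 H4 rat hepatoma cells grown in DMEM/10% FCS at 37 °C, plated to confluence (2 × 10^6 cells/well), then held overnight in serum-free DMEM. Fresh medium with 10^-11 M [125I]T3 plus test substance (final 0.1 mM from DMSO/ethanol stock; solvent-matched controls), 2 min at 37 °C. Five PBS pH 7.4 washes, 0.1 M NaOH lysis, cell-associated radioactivity counted. Nondisplaceable uptake taken with 10^-5 M unlabeled T3. Percent inhibition vs control, ≥5 replicates.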
As to `O=C(O)c1ccccc1Nc1ccc(Cl)c(Cl)c1`, at 100 µM the inhibition was 55.6%.
`O=C(O)c1ccccc1Nc1cccc(Cl)c1`: the inhibition at 100 µM was found to be 51.4%.
Under `O=C(O)c1ccccc1Nc1cc(Cl)cc(Cl)c1` stands 60.6%; under `N#Cc1cccc(Nc2ccccc2C(=O)O)c1`, 11.6%; under `O=C(O)c1ccccc1Nc1c(Cl)cccc1Cl`, 54.6%.
In the case of `O=C(O)c1ccccc1Nc1ccc(Cl)c(C(F)(F)F)c1` it was 51%; in that of `O=C(O)c1ccccc1Nc1cc(C(F)(F)F)cc(C(F)(F)F)c1`, 39.5%.
As for `Cc1cccc(Nc2ccccc2)c1C`, the inhibition at 100 µM was 35.4%.
Molecule `Cc1cccc(Nc2ccccc2C(=O)O)c1` came in with an inhibition at 100 µM of 30%.
Take `COc1ccc(Nc2ccccc2C(=O)O)cc1C(F)(F)F`: 100 µM produced 54% inhibition.
Regarding `O=C(O)c1ccccc1Nc1cccc(OC(F)(F)C(F)F)c1`, the inhibition at 100 µM amounted to 57%.
Under `O=C(O)c1ccccc1Nc1cccc(O)c1` stands 6.6%; under `O=C(O)c1ccccc1Nc1cccc(Br)c1`, 48.1%; under `O=C(O)c1ccccc1Nc1cc(Cl)ccc1Cl`, 43.2%.
Under `O=C(O)c1ccccc1Nc1ccccc1Cl` stands 44.6%.
Under `O=C(O)c1ccccc1Nc1cccc(I)c1` stands 40%; under `Cc1cccc(C)c1Nc1ccccc1C(=O)O`, 48%; under `O=C(O)c1ccccc1Nc1cc(Br)cc(Br)c1`, 39.1%.
The molecule `O=C(O)c1ccccc1Nc1cccc(Cl)c1Cl` [CLOFENAMIC ACID] returned an inhibition at 100 µM of 56.6%.
Under `O=C(O)Cc1ccccc1Nc1c(Cl)cccc1Cl` [DICLOFENAC] stands 38%; under `O=C(O)c1ccccc1Nc1ccccc1` [FENAMIC ACID], 28%; under `O=C(O)c1ccccc1Nc1cccc(C(F)(F)F)c1` [FLUFENAMIC ACID], 64.4%.
With `Cc1ccc(Cl)c(Nc2ccccc2C(=O)O)c1Cl` [MECLOFENAMIC ACID], at 100 µM the inhibition was 74.2%.
Molecule `Cc1cccc(Nc2ccccc2C(=O)O)c1C` [MEFENAMIC ACID] had an inhibition at 100 µM of 60.9%.
